We go through 71 molecules from PubChem BioAssay AID617 (SRMLSC, 2007).

Each structure is given as a SMILES string.

In the assay the test system is E. coli BW25113 ΔtolC growth inhibition, OD615. In words: growth inhibitors of E. coli tolC mutant, dose response, strain BW25113 ΔtolC::kan (AID 617). In a few lines:
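System – E. coli BW25113 ΔtolC::kan bacteria · Input – inoculum from 1:1000-diluted 1.5 h subculture · Buffer or medium – LB plus kanamycin · Compound – serial dilution series of compound · Timing – bacterial growth with compound for 20 h, 37 °C · Measured by – OD615 · Read-out basis – growth-inhibition IC50 from four-parameter logistic curve, bounds set to 0% and 100% · Benchmarks – chloramphenicol 30 µM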
By IC50 is commonly meant the midpoint of a concentration-inhibition curve. For `COc1ccc2[nH]c3c(=O)n(CCCCC(=O)N4CCC(C(N)=O)CC4)c(=S)[nH]c3c2c1`, the 50% inhibitory concentration (IC50) is 10.7 µM.
The figure for `Cc1cc(Cl)ccc1OCC(=O)Nc1ccccc1N1CCOCC1` is 8.64 µM; for `COC(=O)C1=C(CSc2nc3ccccc3o2)NC(=O)NC1c1cc(C)ccc1C` (stereo unspecified) it is 13 µM.
Regarding `O=C(Nc1ccc2c(c1)OCO2)c1ccc(COc2ccc3c(c2)CCC3)o1`, the IC50 is 7.79 µM.
As for `N#Cc1nc(-c2ccc(OCc3ccccc3Cl)cc2)oc1NCCCn1ccnc1`, the figure is 5.13 µM.
Consider `CC(C)(C)c1ccc(OCc2nc(-c3ccccn3)no2)c(Br)c1`, for which the IC50 was 6.81 µM.
As for `CCCCCC(=O)Nc1ccccc1N1CCN(c2ccccc2)CC1`, the figure is 20.6 µM; as for `CCOC(=O)c1nnn(-c2nonc2-n2cccc2)c1CN1CCC(C)CC1`, 23.4 µM.
The figure for `CCCCCn1c(-c2ccco2)nc2nc3ccccc3nc21` is 84.8 µM; for `Cc1cccc(C)c1NC(=O)C(c1cccs1)N(Cc1ccco1)C(=O)Cn1nnc2ccccc21` (stereo unspecified) it is 29.3 µM.
The figure for `CCCc1cc(-c2[nH]ncc2-c2ccc3c(c2)OCCCO3)c(O)cc1O` is 5.48 µM; for `CCSC(C)CC1C/C(=N/O)c2c(CC)noc2C1` (stereo unspecified) it is 20.7 µM.
For `Cc1ccc(C)c2[nH]c(=O)c(CN(CC3CCCO3)S(=O)(=O)c3ccc4c(c3)OCCO4)cc12` (stereo unspecified), the half-inhibitory concentration (IC50) was 38.6 µM.
The figure for `CCCCc1ccc(C2C(C#N)=C(N)SC(N)=C2C#N)s1` is 13.8 µM; for `COc1ccc(-c2noc(CCCc3ccccc3)n2)cc1OC` it is 23.1 µM; for `O=C(c1cc2ccccc2o1)N1CCN(c2ccccc2Cl)CC1` it is 9.9 µM.
The figure for `CCCCC(CC)CNC(=O)c1[nH]c(C)c(C(C)=O)c1C` (stereo unspecified) is 1.28 µM; for `CCOC(=O)c1c(NS(=O)(=O)c2cccc(OC)c2)sc2c1CCC2` it is 56.2 µM.
In the case of `CCC(C(=O)Nc1ccccc1OC)n1c(C(=O)OC)cc2ccsc21` (stereo unspecified), the IC50 is 10.9 µM.
On to `Cc1ccc(NC(=O)CSC2=C(C#N)C(c3ccco3)C3=C(CC(C)(C)CC3=O)N2)cc1` (stereo unspecified), for which the half-maximal inhibitory concentration (IC50) is 8.92 µM.
The figure for `COc1cc(-c2nnc(SCc3ccccc3Cl)o2)cc(OC)c1OC` is 10.2 µM.
As for `CCOC(=O)c1cnc(-n2nc(C)cc2C)nc1NC1CCCCC1`, the figure is 0.54 µM; as for `CCC(C)(C)n1nnnc1C(c1cc2ccc(C)cc2[nH]c1=O)N(Cc1cccnc1)Cc1ccco1` (stereo unspecified), 15.2 µM.
For `COc1ccccc1OCCSc1nnnn1-c1ccc(C)cc1`, the IC50 is 18.9 µM.
As for `CNc1ccc(C(O)(C(F)(F)F)C(F)(F)F)cc1C(O)(C(F)(F)F)C(F)(F)F`, the figure is 6.95 µM; as for `CCCCOc1ccc(S(=O)(=O)N2CCCCCC2)cc1`, 23.8 µM; as for `Cn1c(=O)c2c(nc(N3CCCCCC3)n2Cc2cccc3ccccc23)n(C)c1=O`, 7.33 µM.
The figure for `O=S(=O)(N1CCCCC1)n1c(Cc2ccccc2)nc2ccccc21` is 6.89 µM; for `CCC(C)(C)n1nnnc1CN(Cc1ccc(Cl)cc1)Cc1ccco1` it is 12.6 µM.
For `CCCn1c2ccccc2c2nc3ccccc3nc21`, the IC50 was 73.4 µM.
The figure for `COc1ccc(Oc2cn[nH]c2-c2ccc(O)cc2O)cc1` is 7.86 µM; for `CCCc1nc(SCC(=O)N2CCC(Cc3ccccc3)CC2)c2c(=O)n(C)c(=O)n(C)c2n1` it is 11.2 µM; for `Oc1c(C(c2cccs2)N2CCN(c3cccc(Cl)c3)CC2)sc2ncnn12` (stereo unspecified) it is 13.9 µM.
As for `Cc1cc(C)n(-c2nc(NC(C)C)nc(NC(C)C)n2)n1`, the IC50 was 2.96 µM.
The figure for `Cc1ccc2c(c1)[nH]c1c(N3CCN(Cc4ccccc4)CC3)ncnc12` is 39.1 µM; for `O=C(Nc1ccc(C(F)(F)F)cc1)C1CCCN1S(=O)(=O)c1cccc2cccnc12` (stereo unspecified) it is 22.6 µM.
The figure for `Cc1cccn2c(=O)c3c(nc12)N1CCC(Cc2ccccc2)CC1C1(C3)C(=O)N(C)C(=O)N(C)C1=O` (stereo unspecified) is 17.7 µM.
As for `c1coc(CN(Cc2cccs2)Cc2nnnn2C2CCCCC2)c1`, the figure is 19.6 µM.
In the case of `CCCOC(=O)c1ccc(Oc2c(-c3ccc(O)cc3O)n[nH]c2C)cc1`, the IC50 is 3.26 µM.
With `O=C(CNCCC1=CCCCC1)Nc1ccccc1N1CCCCC1`, the IC50 was 11.2 µM.
As for `CCOC(=O)c1cccc(NC(=O)Nc2cc(OC)ccc2OC)c1`, the figure is 20.5 µM; as for `Brc1cccc(-c2n[nH]c(-c3ccccc3)n2)c1`, 23.8 µM; as for `COc1cc2ccccc2cc1C(=O)Nc1ccc(S(=O)(=O)Nc2cc(C)on2)cc1`, 10.7 µM.
In the case of `CCOC(=O)c1c(-c2cccs2)csc1NC(=O)CN1CC(C)OC(C)C1` (stereo unspecified), the IC50 is 24.8 µM.
The figure for `Cc1onc(-c2ccccc2)c1C(=O)Nc1nnc(COc2ccc(Cl)cc2)s1` is 2.99 µM; for `O=S(=O)(Nc1cc(Cl)ccc1N1CCCCC1)c1cccs1` it is 12.5 µM; for `CCOC(=O)c1cc2c(ccn2C)n1Cc1ccccc1C` it is 27.3 µM.
The figure for `CN(C)S(=O)(=O)N(Cc1ccc(Br)cc1)c1ccccc1` is 12.9 µM; for `CCOC(=O)N1CCN(S(=O)(=O)c2ccc(OCC)c3ccccc23)CC1` it is 14.2 µM.
For `CCC1(C)Cc2ccccc2-c2nc3n(c(=O)c21)CCCCC3` (stereo unspecified), the IC50 was 15.8 µM.
The figure for `c1ccc(-c2oc3ncnc(NCCN4CCOCC4)c3c2-c2ccccc2)cc1` is 11.8 µM.
As for `CCCc1ccc(Oc2cn[nH]c2-c2ccc(O)cc2O)cc1`, the figure is 0.24 µM.
Regarding `COc1ccc(CN(C(=O)CN2C(=O)COc3ccccc32)C2CCCC2)c(OC)c1`, the IC50 is 19.1 µM.
With `O=C(CSc1nc2nc(-c3cccs3)cc(C(F)(F)F)c2c(=O)[nH]1)NCc1ccco1`, the IC50 is 5.53 µM.
Take `CCOC(=O)c1c(NC(=O)C(F)(OC)C(F)(F)F)sc(C(=O)N2CCCCC2)c1C` (stereo unspecified): the IC50 is 24.6 µM.
`COc1cccc(C(=O)Nc2nnc(-c3cccs3)o2)c1`: the IC50 is 3.87 µM.
The figure for `CC(C)Cn1c(=O)c(C(=O)Nc2cnccn2)c(O)c2ccccc21` is 14 µM.
As for `O=C(CCc1nc(-c2ccccc2F)no1)Nc1ccc(Oc2ccccc2)cc1`, the figure is 9.55 µM.
As for `C=CCN(CC=C)S(=O)(=O)c1ccc2nc(NC(=O)C(C)C)sc2c1`, the figure is 6.66 µM; as for `COC(=O)c1ccccc1NC(=O)c1ccc2c(c1)OCCO2`, 21.9 µM.
With `Cc1oc2c(CN3CCCC3)c(O)ccc2c(=O)c1-c1ccc(Br)cc1`, the IC50 was 25.5 µM.
The figure for `COc1cc(NS(=O)(=O)c2ccc(NC(=O)COc3ccccc3Cl)cc2)nc(OC)n1` is 24.6 µM; for `Cc1ccc(-c2csc(N(CC3CCCO3)C(=O)c3ccco3)n2)cc1` (stereo unspecified) it is 20.8 µM.
As for `CC1=CC(C)(C)N(C(=O)c2ccc(F)cc2)c2cc3c(cc21)OCO3`, the figure is 12.7 µM.
The figure for `COc1ccc(CN(C(=O)CN2C(=O)C(C)Oc3ccccc32)C2CCCC2)c(OC)c1` (stereo unspecified) is 28.1 µM.
Turning to `CCC(=O)N1CCN(c2cc3c(cc2F)c(=O)c(C(=O)O)cn3CC)CC1`, the IC50 is less than 0.2 µM.
Consider `CCOC(=O)C1=C(C)NC(SCC(=O)Nc2cc(C)on2)=C(C#N)C1c1cccs1` (stereo unspecified), for which the IC50 was 11 µM.
For the molecule `CC1(C)CC2CC(C)(CN2C(=O)c2cc(-c3ccccc3O)on2)C1` (stereo unspecified), the concentration for half-maximal inhibition (IC50) was 3.42 µM.
As for `CCC(Oc1ccccc1)C(=O)Nc1nnc(C(F)(F)F)s1` (stereo unspecified), the IC50 was 9.18 µM.
The figure for `OCCN1CCN(c2nc(-c3ccccc3)c3cc(Cl)ccc3n2)CC1` is 60.6 µM; for `CCc1cc2c(N3CCN(c4ccccc4)CC3)ncnc2s1` it is 13.6 µM.
